Reference: ChEMBL document CHEMBL1944509, “Methyl-monofluorination of ibuprofen selectively increases its inhibitory activity toward cyclooxygenase-1 leading to enhanced analgesic activity and reduced gastric damage in vivo” (Bioorg Med Chem Lett, 2011)

Experiments:
Mus musculus [1] = experiment: Analgesic activity in Swiss albino mouse assessed as inhibition of acetic acid-induced writhing at 30 mg/kg, ig administered 1 hr before acetic acid challenge measured 10 mins post acetic acid challenge; assay type: functional; conditions: po, route intragastric
How it was run: (§1)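 Male Swiss albino mice (22–24 g), three groups, n = 8; drug suspended in 0.5% CMC given i.g. (0.3 ml/10 g) 1 h before i.p.-unspecified injection of 1% (v/v) acetic acid at 0.1 ml/10 g. Writhes counted for 10 min starting 10 min after acetic acid; activity as percent decrease in writhing versus vehicle control; mean ± SEM, ANOVA then t-test.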

Rattus norvegicus = experiment: Antiinflammatory activity in Wistar albino rat assessed as inhibition of carrageenan-induced paw edema at 30 mg/kg, ig administered 1 hr before carrageenan challenge measured after 4 hrs post carrageenan challenge by plethysmometer; assay type: functional; conditions: po, route intragastric
How it was run: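 Male Wistar rats (140–160 g), three groups of eight; drug as 0.5% CMC suspension i.g., controls given CMC only. 1 h later, 0.1 ml of 0.1% carrageenan in 0.9% NaCl injected sub-plantar into right hind paw. Paw volume read by plethysmometer hourly to 6 h and at 24 h; inhibition % = (Vc − Vt)/Vc × 100 from mean volume increases; mean ± SEM.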

[2] = Drug level in ICR mouse brain at 5 mg/kg, iv after 4 hrs by HPLC/MS/MS analysis; assay type: ADME, organism-based; set-up: dose 5 mg/kg, route intravenous; conditions: read-out: Drug uptake
[3] = Drug level in ICR mouse brain at 10 mg/kg, po after 6 hrs by HPLC/MS/MS analysis; assay type: ADME, organism-based; set-up: dose 10 mg/kg, route oral; conditions: read-out: Drug uptake
Nucleic Acid = experiment: Ratio of drug level in brain to plasma in ICR mouse at 10 mg/kg, po after 2 hrs by HPLC/MS/MS analysis; assay type: ADME, organism-based; set-up: dose 10 mg/kg, route oral
Mus musculus [4] = experiment: Analgesic activity in Swiss albino mouse assessed as inhibition of acetic acid-induced writhing at 33.6 mg/kg, ig administered 1 hr before acetic acid challenge measured 10 mins post acetic acid challenge; assay type: functional; conditions: po, route intragastric; how it was run: as §1
[5] = target: Prostaglandin G/H synthase 1 (Homo sapiens, UniProt P23219); experiment: Ratio of ibuprofen IC50 to compound IC50 for human COX1 in HEL 92.1.7 cells

| Compound | inhibition in vivo at 30 mg/kg (Mus musculus [1]) [%] | inhibition in vivo at 30 mg/kg (Rattus norvegicus) [%] | concentration at 4 h [2] [ng/g] | concentration at 6 h [3] [ng/g] | BPR (Nucleic Acid) [mL/g] | inhibition in vivo at 33.6 mg/kg (Mus musculus [4]) [%] | Ratio IC50 [5] |
| --- | --- | --- | --- | --- | --- | --- | --- |
| CC(C)Cc1ccc([C@H](C)C(=O)O)cc1 [DEXIBUPROFEN] | 68.7 | 29.5 | 41.5 | 43.1 |  |  |  |
| CC(C)Cc1ccc([C@H](CF)C(=O)O)cc1 |  |  |  |  | 0.03 | 50 | 80 |
